This is a sample that favours compounds with a hit; in the whole collection about 0.54% have one here.
PP5 primary = inhibitors of human protein phosphatase 5 (PP5); P53041; purified PP5c, OMFP substrate fluorescence; inhibition, % at 6.7 µM; hit rate 0.18% among 320,000; AID 1987;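 active = inhibition above the campaign's mean inhibition across all tested compounds plus 3 SD, cut at about 9.5% in these data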;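 note: 0% = DMSO only and 100% = 100 µM cantharidin control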
ASAP1 inh = blocks human ASAP1-stimulated Arf1 GTP hydrolysis; GDP FP detection; AID 624377; inhibition, % at 16.5 µM; hit rate 0.19% among 360,000; in the data active = inhibition above about 25%;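 note: 0% = vehicle with enzyme and substrate and 100% = no enzyme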
Target sequence (Q9ULH1 325-724 limits assumed): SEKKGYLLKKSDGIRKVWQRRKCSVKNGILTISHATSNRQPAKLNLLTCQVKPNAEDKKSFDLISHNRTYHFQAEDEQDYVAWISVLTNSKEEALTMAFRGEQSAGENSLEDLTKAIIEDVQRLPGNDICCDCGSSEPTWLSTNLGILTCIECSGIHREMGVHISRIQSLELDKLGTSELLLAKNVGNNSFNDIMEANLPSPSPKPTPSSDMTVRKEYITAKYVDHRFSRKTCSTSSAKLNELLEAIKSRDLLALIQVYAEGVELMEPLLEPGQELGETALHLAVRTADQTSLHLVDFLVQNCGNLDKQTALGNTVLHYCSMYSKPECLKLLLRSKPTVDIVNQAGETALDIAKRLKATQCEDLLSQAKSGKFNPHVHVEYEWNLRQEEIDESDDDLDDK
PKD1 kinase inh = blocks activity of human protein kinase D1 | inhibition, % (no concentration beside the values) | PKD1 kinase fluorescence polarization assay | hit rate 0.056% among 200,000; in the data active = inhibition above about 50%
ARFGAP1 inh = inhibits rat ARF GTPase activating protein 1 | Q62848 | Arfgap1-stimulated ARF1 GTP hydrolysis, GDP FP detection | inhibition, % at 16.5 µM | hit rate 0.26% among 360,000 | AID 651572;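 active = inhibition above a per-plate limit, mean inhibition of low control wells plus 3 SD, cut at about 25% in these data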;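 note: 0% = DMSO wells with enzyme and 100% = wells lacking Arfgap1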
Target sequence (Q62848 1-136 limits assumed): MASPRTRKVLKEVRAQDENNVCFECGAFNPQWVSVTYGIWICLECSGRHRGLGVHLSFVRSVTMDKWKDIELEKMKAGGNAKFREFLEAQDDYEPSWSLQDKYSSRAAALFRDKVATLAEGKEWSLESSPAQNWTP
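System: truncated rat Arfgap1 GAP domain / Benchmarks: high control wells lacking Arfgap1, low control full reaction with DMSO / Times: compound-enzyme preincubation 20 min, reaction 120 min, detection 60 min, 25 °C / Repeats: one replicate per compound / Also added: human ARF1(Δ1-17)-GTP substrate / Measured by: Tracer-displacement fluorescence polarization with EDTA stop, 620/688 nm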
ASAP1 GAP conf = ASAP1 inhibition confirmed; shares compounds with ASAP1 inh; ASAP1-stimulated Arf1 GTPase, GDP fluorescence polarization; inhibition, % at 16.5 µM; hit rate 37% among 620;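 active = mean inhibition over triplicates exceeds the hit threshold derived for the earlier primary screening run, cut at about 25% in these data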
Numbers without * were called inactive; · = not tested or not shown.

SMILES	PP5 primary	ASAP1 inh	PKD1 kinase inh	ARFGAP1 inh	ASAP1 GAP conf
O=[N+]([O-])c1ccc(OCCOc2ccccc2/C=N/n2cnnc2)cc1	2.3	37.2*	7.5	-1.9	45.9*
COc1ccc(Cl)cc1-c1cc(C(=O)Nc2ccccc2)[nH]n1	·	-9.3	·	15.6	·
O=C(O)C1Nc2c(Cl)cc(Cl)cc2C2C=CCC12 (stereo unspecified)	0.4	·	·	·	·
COC(=O)[C@]12CCCCC=C1N(Cc1ccccc1)C(=O)[C@H](CC(=O)NCC1CCCCC1)C2	·	-1.0	·	-4.3	·
CCOc1ccc(NS(=O)(=O)c2ccc(NC(=S)NC(=O)C(C)C)cc2)cc1	5.2	4.5	1.8	1.3	·
O=C(C1CCCN(Cc2ccccc2[N+](=O)[O-])C1)N1CCCC1 (stereo unspecified)	·	26.7*	·	-8.8	3.5
Cc1cccc(C(=O)N2CCC[C@H]2C(=O)N2CCC[C@H]2C(=O)NCc2ccncc2)c1	·	-5.0	·	5.1	·
COc1cccc(-c2ccc3c(c2)O[C@H](CN(C)C(=O)c2ccccc2F)[C@H](C)CN([C@H](C)CO)S3(=O)=O)c1	·	25.1*	·	-10.8	4.4
O=C(NCc1ccc(C(F)(F)F)cc1)C1CC(c2ccc(C(F)(F)F)cc2)=NO1 (stereo unspecified)	1.2	1.6	·	9.1	·
COc1ccc(C(=O)Nc2ccc3c(c2)C(=O)c2ccccc2C3=O)cc1OC	0.3	27.1*	-5.5	4.9	40.0*
CCOC(=O)C(C(=O)Nc1cccc(C)n1)C1CCCCC1 (stereo unspecified)	3.1	26.1*	0.6	15.7	7.5
CCN(C(=S)NCc1ccccc1)c1ccccc1	2.5	-12.3	-3.7	-3.6	·
COc1ccccc1CNc1nc(NCCOc2ccccc2)c2sccc2n1	·	25.0*	·	6.7	15.6
COCCNC(=O)c1ccc(CSc2nc3ccccc3s2)cc1	3.1	-20.4	·	-0.1	·
COc1ccc(C2CC(=O)C(c3ccc(C#N)cc3)=CN2Cc2ccccc2)cc1 (stereo unspecified)	·	-5.4	·	-7.3	·
Cn1c(C(=O)Nc2ccccc2)cc2sccc21	0.4	30.6*	-7.9	14.1	9.6
CCCCC[C@H](C)N1C[C@H](COCc2ccccc2)Oc2cc(N3CCC[C@H]3COC)ccc2S1(=O)=O	·	8.1	·	4.2	·
Cc1ccccc1N1CCN(C(=O)CN2C(=O)c3ccccc3C2=O)CC1	2.0	26.1*	12.2	-7.8	0.5
CNC(=O)C(=O)Nc1ccc2c(c1)N(S(=O)(=O)c1cccs1)CCC2	-0.5	28.6*	·	2.3	5.4
O=C(Nc1ccc(Cn2cccn2)cc1)c1ccc(COc2cccc(Br)c2)cc1	3.4	29.0*	-7.4	19.7	6.6
COc1cccc(-c2ccc3c(c2)O[C@@H](CN(C)Cc2cncnc2)[C@@H](C)CN([C@H](C)CO)S3(=O)=O)c1	·	7.2	·	0.8	·
Cc1ccc(S(=O)(=O)NCc2ccccc2Br)cc1	·	14.9	·	1.8	·
O=C(Nc1cccc(-c2cnc3ccccc3n2)c1)c1ccco1	0.7	0.2	0.8	2.3	·
CN1CCN(c2ccc(NC(=O)c3ccc(-c4cccc([N+](=O)[O-])c4)o3)cc2)CC1	4.3	31.4*	4.0	17.1	106.2*
O=C(C(=O)N1CCC(CNS(=O)(=O)c2ccc(F)cc2)CC1)c1cc2ccccc2o1	·	4.1	·	8.6	·
SMILES	PP5 primary	ASAP1 inh	PKD1 kinase inh	ARFGAP1 inh	ASAP1 GAP conf
CCCCn1nnnc1C(c1ccccc1)N1CCN(c2cccc(C)c2C)CC1 (stereo unspecified)	·	5.4	·	6.3	·
COc1ccc(/C=N/NC(=O)Cn2c(Cc3ccc(OC)c(OC)c3)nc3ccccc32)cc1OC	0.6	31.1*	2.3	-2.6	-0.7
COc1cc(C(=O)Nc2ccc3c(c2)C(=O)c2ccccc2C3=O)cc(OC)c1OC	-0.6	2.7	0.6	-12.7	·
CC(C)=CCn1c2ccc(NC(=O)Nc3cccnc3)cc2c(=O)n1C	·	24.8*	·	7.2	6.3
CCOC(=O)C(C(=O)Nc1ccccn1)C1CCCCC1 (stereo unspecified)	3.1	-10.2	-4.5	12.1	·
CC(=O)c1cccc(Nc2nc(-c3ccccc3)nc3ccccc23)c1	2.1	15.8	·	2.9	·
CC(=O)C1C(c2ccc(C)cc2)c2c(n[nH]c2C)CC1(C)O (stereo unspecified)	0.6	43.4*	7.1	-10.3	1.2
CC(=O)NS(=O)(=O)c1ccc(NC(=O)/C=C/c2cn(-c3ccccc3)nc2-c2ccccc2)cc1	3.8	-7.8	6.2	15.9	·
CC1CCc2c(sc(NC(=O)c3ccco3)c2C(=O)O)C1 (stereo unspecified)	0.0	26.9*	·	-1.9	-2.1
COc1ccccc1C(=O)C1CCCN(C(=O)c2ccc(Cl)cc2)C1 (stereo unspecified)	·	-0.4	·	0.2	·
O=C(NC1CCCC1)C1C(c2ccc(C(F)(F)F)cc2)=Nc2ccccc2N1C(=O)c1cccc2ccccc12 (stereo unspecified)	·	-10.8	·	4.3	·
COc1ccc(-n2nc(C(=O)NCC(=O)Nc3ccccn3)c3ccccc3c2=O)cc1Cl	·	51.0*	16.2	11.5	60.6*
CCOC1=C2CN(S(=O)(=O)c3ccc(C)cc3)C(c3cccc(Cl)c3)CC2N(S(=O)(=O)c2ccc(C)cc2)C(c2ccncc2)C1 (stereo unspecified)	·	3.4	·	10.7	·
O=C1Cc2ccccc2C(=O)N1CCc1ccccc1	2.5	33.4*	-5.7	12.6	14.8
CCNC(=O)c1ccc(CSc2nc3ccccc3s2)cc1	1.9	27.1*	·	12.3	7.6
CN(C)c1ccc(/C=N/NC(=O)c2ccc3nc[nH]c3c2)cc1	0.8	3.2	·	5.8	·
CCCCN1C(=O)C(CC(=O)NCc2cccc3ccccc23)CC(C(=O)N2CCCCCC2)=C1C (stereo unspecified)	·	-3.2	·	-7.2	·
COc1ccccc1Oc1cc(F)nc(N)n1	-1.6	25.8*	-5.0	11.4	1.7
COc1ccc(Cl)cc1S(=O)(=O)NCc1cccnc1	-1.9	25.6*	-3.1	11.0	7.7
O=C(NC1CCCC1)C1C(c2ccccc2)=Nc2ccccc2N1C(=O)c1cc(Cl)cc(Cl)c1 (stereo unspecified)	·	7.1	·	-4.6	·
Cc1ccc(NC(=O)COc2ccc(CCO)cc2-n2nc3ccccc3n2)cc1C	3.1	26.3*	-7.9	4.6	-0.6
O=C(CNC(=O)c1ccc(Cl)cc1Cl)NCCCn1ccnc1	-0.4	28.8*	-0.5	5.2	-3.5
COc1ccc(S(=O)(=O)NNC(=S)NCCc2ccccc2)c(OC)c1	0.4	25.5*	·	6.3	4.4
CC1CCc2cccc3c2N1c1cc(C#N)c(C#N)cc1O3 (stereo unspecified)	3.9	27.2*	-10.0	1.2	1.0
Cc1ccn2c(=O)nc(SCC(=O)N3CCCCCC3)nc2c1	0.1	4.0	·	-6.8	·
COc1cc(/C=C/c2nc(-c3ccccc3O)n[nH]2)cc(OC)c1OC	4.5	25.4*	-2.5	24.3	31.0*
